System: patients with advanced solid tumors
Assay: Toxicity by grade
Type: in vivo, human
How it was run: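 Adverse events were tabulated descriptively as maximum grade in three groups: the chemotherapy-only lead-in cycle, the first veliparib-containing cycle, and all cycles. CBC and serum chemistry including liver function tests were drawn weekly during cycles 1–2, then at the start of every cycle. Veliparib was oral, twice daily on days 1–7; carboplatin/paclitaxel were IV every 21 days.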

[1] = first cycle including veliparib with carboplatin and paclitaxel, n=73
[2] = veliparib with carboplatin and paclitaxel

Compound: C[C@]1(c2nc3c(C(N)=O)cccc3[nH]2)CCCN1 [veliparib]
- Fever, Grade 4 [1]: 0 number of patients (%)
- Flu like symptoms, Any Grade [1]: 1 (1) number of patients (%)
- Flu like symptoms, Grade 1 [1]: 1 (1) number of patients (%)
- Flu like symptoms, Grade 2 [1]: 0 number of patients (%)
- Flu like symptoms, Grade 3 [1]: 0 number of patients (%)
- Flu like symptoms, Grade 4 [1]: 0 number of patients (%)
- Flushing, Any Grade [1]: 2 (3) number of patients (%)
- Flushing, Grade 1 [1]: 2 (3) number of patients (%)
- Flushing, Grade 2 [1]: 0 number of patients (%)
- Flushing, Grade 3 [1]: 0 number of patients (%)
- Flushing, Grade 4 [1]: 0 number of patients (%)
- Headache, Any Grade [1]: 3 (4) number of patients (%)
- Headache, Grade 1 [1]: 3 (4) number of patients (%)
- Headache, Grade 2 [1]: 0 number of patients (%)
- Headache, Grade 3 [1]: 0 number of patients (%)
- Headache, Grade 4 [1]: 0 number of patients (%)
- Hiccups, Any Grade [1]: 1 (1) number of patients (%)
- Hiccups, Grade 1 [1]: 1 (1) number of patients (%)
- Hiccups, Grade 2 [1]: 0 number of patients (%)
- Hiccups, Grade 3 [1]: 0 number of patients (%)
- Hiccups, Grade 4 [1]: 0 number of patients (%)
- Hypoalbuminemia, Any Grade [1]: 3 (4) number of patients (%)
- Hypoalbuminemia, Grade 1 [1]: 1 (1) number of patients (%)
- Hypoalbuminemia, Grade 2 [1]: 2 (3) number of patients (%)
- Hypoalbuminemia, Grade 3 [1]: 0 number of patients (%)
- Hypoalbuminemia, Grade 4 [1]: 0 number of patients (%)
- Hypocalcemia, Any Grade [1]: 2 (3) number of patients (%)
- Hypocalcemia, Grade 1 [1]: 0 number of patients (%)
- Hypocalcemia, Grade 2 [1]: 1 (1) number of patients (%)
- Hypocalcemia, Grade 3 [1]: 1 (1) number of patients (%)
- Hypocalcemia, Grade 4 [1]: 0 number of patients (%)
- Hypomagnesemia, Any Grade [1]: 1 (1) number of patients (%)
- Hypomagnesemia, Grade 1 [1]: 0 number of patients (%)
- Hypomagnesemia, Grade 2 [1]: 1 (1) number of patients (%)
- Hypomagnesemia, Grade 3 [1]: 0 number of patients (%)
- Hypomagnesemia, Grade 4 [1]: 0 number of patients (%)
- Hyponatremia, Any Grade [1]: 5 (7) number of patients (%)
- Hyponatremia, Grade 1 [1]: 3 (4) number of patients (%)
- Hyponatremia, Grade 2 [1]: 0 number of patients (%)
- Hyponatremia, Grade 3 [1]: 1 (1) number of patients (%)
- Hyponatremia, Grade 4 [1]: 1 (1) number of patients (%)
- Hypophosphatemia, Any Grade [1]: 1 (1) number of patients (%)
- Hypophosphatemia, Grade 1 [1]: 0 number of patients (%)
- Hypophosphatemia, Grade 2 [1]: 0 number of patients (%)
- Hypophosphatemia, Grade 3 [1]: 1 (1) number of patients (%)
- Hypophosphatemia, Grade 4 [1]: 0 number of patients (%)
- Insomnia, Any Grade [1]: 1 (1) number of patients (%)
- Insomnia, Grade 1 [1]: 1 (1) number of patients (%)
- Insomnia, Grade 2 [1]: 0 number of patients (%)
- Insomnia, Grade 3 [1]: 0 number of patients (%)
- Insomnia, Grade 4 [1]: 0 number of patients (%)
- Lymphocyte count decreased, Any Grade [1]: 14 (19) number of patients (%)
- Lymphocyte count decreased, Grade 1 [1]: 2 (3) number of patients (%)
- Lymphocyte count decreased, Grade 2 [1]: 8 (11) number of patients (%)
- Lymphocyte count decreased, Grade 3 [1]: 3 (4) number of patients (%)
- Lymphocyte count decreased, Grade 4 [1]: 1 (1) number of patients (%)
- Mucositis oropharyngeal, Any Grade [1]: 3 (4) number of patients (%)
- Mucositis oropharyngeal, Grade 1 [1]: 3 (4) number of patients (%)
- Mucositis oropharyngeal, Grade 2 [1]: 0 number of patients (%)
- Mucositis oropharyngeal, Grade 3 [1]: 0 number of patients (%)
- Mucositis oropharyngeal, Grade 4 [1]: 0 number of patients (%)
- Muscle weakness, Grade 1 [1]: 1(1) number of patients (%)
- Muscle weakness, Grade 2 [1]: 1 (1) number of patients (%)
- Muscle weakness, Grade 3 [1]: 0 number of patients (%)
- Muscle weakness, Grade 4 [1]: 0 number of patients (%)
- Myalgia, Any Grade [1]: 8 (11) number of patients (%)
- Myalgia, Grade 1 [1]: 6 (8) number of patients (%)
- Myalgia, Grade 2 [1]: 2 (3) number of patients (%)
- Myalgia, Grade 3 [1]: 0 number of patients (%)
- Myalgia, Grade 4 [1]: 0 number of patients (%)
- Nausea, Any Grade [1]: 28 (38) number of patients (%)
- Nausea, Grade 1 [1]: 22 (30) number of patients (%)
- Nausea, Grade 2 [1]: 5 (7) number of patients (%)
- Nausea, Grade 3 [1]: 1 (1) number of patients (%)
- Nausea, Grade 4 [1]: 0 number of patients (%)
- Neutrophil count decreased, Any Grade [1]: 42 (57) number of patients (%)
- Neutrophil count decreased, Grade 1 [1]: 1 (1) number of patients (%)
- Neutrophil count decreased, Grade 2 [1]: 4 (5) number of patients (%)
- Neutrophil count decreased, Grade 3 [1]: 14 (19) number of patients (%)
- Neutrophil count decreased, Grade 4 [1]: 23 (31) number of patients (%)
- Non-cardiac chest pain, Any Grade [1]: 1 (1) number of patients (%)
- Non-cardiac chest pain, Grade 1 [1]: 1 (1) number of patients (%)
- Non-cardiac chest pain, Grade 2 [1]: 0 number of patients (%)
- Non-cardiac chest pain, Grade 3 [1]: 0 number of patients (%)
- Non-cardiac chest pain, Grade 4 [1]: 0 number of patients (%)
- Paresthesia, Any Grade [1]: 1 (1) number of patients (%)
- Paresthesia, Grade 1 [1]: 1 (1) number of patients (%)
- Paresthesia, Grade 2 [1]: 0 number of patients (%)
- Paresthesia, Grade 3 [1]: 0 number of patients (%)
- Paresthesia, Grade 4 [1]: 0 number of patients (%)
- Peripheral sensory neuropathy, Any Grade [1]: 7 (10) number of patients (%)
- Peripheral sensory neuropathy, Grade 1 [1]: 7 (10) number of patients (%)
- Peripheral sensory neuropathy, Grade 2 [1]: 0 number of patients (%)
- Peripheral sensory neuropathy, Grade 3 [1]: 0 number of patients (%)
- Peripheral sensory neuropathy, Grade 4 [1]: 0 number of patients (%)
- Platelet count decreased, Any Grade [1]: 13 (18) number of patients (%)
- Platelet count decreased, Grade 1 [1]: 7 (10) number of patients (%)
- Platelet count decreased, Grade 2 [1]: 2 (3) number of patients (%)
- Platelet count decreased, Grade 3 [1]: 4 (5) number of patients (%)
- Platelet count decreased, Grade 4 [1]: 0 number of patients (%)
- Presyncope, Any Grade [1]: 1 (1) number of patients (%)
- Presyncope, Grade 1 [1]: 0 number of patients (%)
- Presyncope, Grade 2 [1]: 0 number of patients (%)
- Presyncope, Grade 3 [1]: 1 (1) number of patients (%)
- Presyncope, Grade 4 [1]: 0 number of patients (%)
- Pruritus, Any Grade [1]: 3 (4) number of patients (%)
- Pruritus, Grade 1 [1]: 3 (4) number of patients (%)
- Pruritus, Grade 2 [1]: 0 number of patients (%)
- Pruritus, Grade 3 [1]: 0 number of patients (%)
- Pruritus, Grade 4 [1]: 0 number of patients (%)
- Purpura, Any Grade [1]: 1 (1) number of patients (%)
- Purpura, Grade 1 [1]: 1 (1) number of patients (%)
- Purpura, Grade 2 [1]: 0 number of patients (%)
- Purpura, Grade 3 [1]: 0 number of patients (%)
- Purpura, Grade 4 [1]: 0 number of patients (%)
- Rash maculopapular, Any Grade [1]: 2 (3) number of patients (%)
- Rash maculopapular, Grade 1 [1]: 2 (3) number of patients (%)
- Rash maculopapular, Grade 2 [1]: 0 number of patients (%)
- Rash maculopapular, Grade 3 [1]: 0 number of patients (%)
- Rash maculopapular, Grade 4 [1]: 0 number of patients (%)
- Sepsis, Any Grade [1]: 2 (3) number of patients (%)
- Sepsis, Grade 1 [1]: 0 number of patients (%)
- Sepsis, Grade 2 [1]: 0 number of patients (%)
- Sepsis, Grade 3 [1]: 0 number of patients (%)
- Sepsis, Grade 4 [1]: 2 (3) number of patients (%)
- Sinus disorder, Any Grade [1]: 1 (1) number of patients (%)
- Sinus disorder, Grade 1 [1]: 1 (1) number of patients (%)
- Sinus disorder, Grade 2 [1]: 0 number of patients (%)
- Sinus disorder, Grade 3 [1]: 0 number of patients (%)
- Sinus disorder, Grade 4 [1]: 0 number of patients (%)
- Tremor, Any Grade [1]: 1 (1) number of patients (%)
- Tremor, Grade 1 [1]: 1 (1) number of patients (%)
- Tremor, Grade 2 [1]: 0 number of patients (%)
- Tremor, Grade 3 [1]: 0 number of patients (%)
- Tremor, Grade 4 [1]: 0 number of patients (%)
- Upper respiratory infection, Any Grade [1]: 1 (1) number of patients (%)
- Upper respiratory infection, Grade 1 [1]: 0 number of patients (%)
- Upper respiratory infection, Grade 2 [1]: 1 (1) number of patients (%)
- Upper respiratory infection, Grade 3 [1]: 0 number of patients (%)
- Upper respiratory infection, Grade 4 [1]: 0 number of patients (%)
- Vomiting, Any Grade [1]: 9 (12) number of patients (%)
- Vomiting, Grade 1 [1]: 7 (10) number of patients (%)
- Vomiting, Grade 2 [1]: 2 (3) number of patients (%)
- Vomiting, Grade 3 [1]: 0 number of patients (%)
- Vomiting, Grade 4 [1]: 0 number of patients (%)
- Weight loss, Any Grade [1]: 2 (3) number of patients (%)
- Weight loss, Grade 1 [1]: 2 (3) number of patients (%)
- Weight loss, Grade 2 [1]: 0 number of patients (%)
- Weight loss, Grade 3 [1]: 0 number of patients (%)
- Weight loss, Grade 4 [1]: 0 number of patients (%)
- White blood cell decreased, Any Grade [1]: 40 (55) number of patients (%)
- White blood cell decreased, Grade 1 [1]: 6 (8) number of patients (%)
- White blood cell decreased, Grade 2 [1]: 14 (19) number of patients (%)
- White blood cell decreased, Grade 3 [1]: 17 (23) number of patients (%)
- White blood cell decreased, Grade 4 [1]: 3 (4) number of patients (%)
- Febrile neutropenia or grade 3-4 neutropenia lasting more than 7 days (total across the dose levels): 7 patients
- neutropenia highest grade 3, DLT assessment period [2]: 19%
- neutropenia highest grade 4, DLT assessment period [2]: 31%
- neutropenia, frequency during the DLT assessment period [2]: 57%
